# Assay results from ChEMBL document CHEMBL5724801, “EUbOPEN Chemogenomics Library - Multiplex” (2024).
# Values joined by “and” are separate entries in the source; they are usually repeats but may differ in a detail not shown here. Identical values can stand only once.
# Test system: HEK-293T
# Assay: Multiplex assay against HEK293T
# Format: toxicity, cell-based
# Conditions: human
# In short: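 Compound was added to live cells that had been stained at seeding with Hoechst33342, BioTracker Green Microtubule Cytoskeleton Dye, MitoTracker Red and Annexin V Alexa Fluor 680, and imaging followed on a CQ1 microscope at 37°C and 5% CO2. CellPathfinder machine-learning gating divided cells into Hoechst high-intensity objects or normal cells, normal cells into healthy, pyknosed or fragmented nuclei, and pyknosed cells into mitotic or apoptotic. Tubulin, mitochondrial-mass and membrane-permeability phenotypes are per cents of healthy-nucleus cells.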
# [1] = 12 h, 1 µM, compound concentration 1 uM
# [2] = 12 h, 10 µM, compound concentration 10 uM
# [3] = 24 h, 1 µM, compound concentration 1 uM
# [4] = 24 h, 10 µM, compound concentration 10 uM
# [5] = 48 h, 1 µM, compound concentration 1 uM
# [6] = 48 h, 10 µM, compound concentration 10 uM
structure (smiles),measurement,setting,value
CC(C)COc1ccc(CNC(=O)N(Cc2ccc(F)cc2)C2CCN(C)CC2)cc1 [PIMAVANSERIN],Population Apoptotic (%),[1],39% and 54%
same,Population Fragmented Nuclei (%),[1],5% and 7%
same,Population Healthy Nuclei (%),[1],82% and 74%
same,Population Hoechst High Intensity Objects (%),[1],6% and 11%
same,Population Membrane Permeable-Phenotype (%),[1],0%
same,Population Mitochondria Different-Phenotype (%),[1],50% and 68%
same,Population Mitotic Cells (%),[1],60% and 46%
same,Population Normal (%),[1],93% and 88%
same,Population Pyknosed Nuclei (%),[1],11% and 18%
same,Population Tubulin-Different-Phenotype (%),[1],49% and 35%
same,Total Cell Count,[1],430 and 311
same,Population Apoptotic (%),[2],62% and 79%
same,Population Fragmented Nuclei (%),[2],10% and 7%
same,Population Healthy Nuclei (%),[2],60% and 64%
same,Population Hoechst High Intensity Objects (%),[2],19% and 25%
same,Population Membrane Permeable-Phenotype (%),[2],0%
same,Population Mitochondria Different-Phenotype (%),[2],89% and 87%
same,Population Mitotic Cells (%),[2],37% and 20%
same,Population Normal (%),[2],80% and 74%
same,Population Pyknosed Nuclei (%),[2],28% and 27%
same,Population Tubulin-Different-Phenotype (%),[2],81% and 66%
same,Total Cell Count,[2],285 and 237
same,Population Apoptotic (%),[3],33% and 48%
same,Population Fragmented Nuclei (%),[3],9% and 4%
same,Population Healthy Nuclei (%),[3],77% and 82%
same,Population Hoechst High Intensity Objects (%),[3],6% and 8%
same,Population Membrane Permeable-Phenotype (%),[3],2% and 0%
same,Population Mitochondria Different-Phenotype (%),[3],42% and 55%
same,Population Mitotic Cells (%),[3],66% and 51%
same,Population Normal (%),[3],93% and 91%
same,Population Pyknosed Nuclei (%),[3],13% and 12%
same,Population Tubulin-Different-Phenotype (%),[3],40% and 30%
same,Total Cell Count,[3],553 and 394
same,Population Apoptotic (%),[4],81% and 84%
same,Population Fragmented Nuclei (%),[4],10% and 12%
same,Population Healthy Nuclei (%),[4],57% and 54%
same,Population Hoechst High Intensity Objects (%),[4],27% and 34%
same,Population Membrane Permeable-Phenotype (%),[4],0%
same,Population Mitochondria Different-Phenotype (%),[4],94% and 100%
same,Population Mitotic Cells (%),[4],18% and 15%
same,Population Normal (%),[4],72% and 65%
same,Population Pyknosed Nuclei (%),[4],31% and 32%
same,Population Tubulin-Different-Phenotype (%),[4],77% and 69%
same,Total Cell Count,[4],285 and 215
same,Population Apoptotic (%),[5],27% and 48%
same,Population Fragmented Nuclei (%),[5],13% and 9%
same,Population Healthy Nuclei (%),[5],77% and 84%
same,Population Hoechst High Intensity Objects (%),[5],5%
same,Population Membrane Permeable-Phenotype (%),[5],1% and 0%
same,Population Mitochondria Different-Phenotype (%),[5],31% and 33%
same,Population Mitotic Cells (%),[5],72% and 51%
same,Population Normal (%),[5],94%
same,Population Pyknosed Nuclei (%),[5],8% and 6%
same,Population Tubulin-Different-Phenotype (%),[5],33% and 21%
same,Total Cell Count,[5],869 and 601
same,Population Apoptotic (%),[6],75% and 61%
same,Population Fragmented Nuclei (%),[6],29% and 31%
same,Population Healthy Nuclei (%),[6],30%
same,Population Hoechst High Intensity Objects (%),[6],52% and 60%
same,Population Membrane Permeable-Phenotype (%),[6],0%
same,Population Mitochondria Different-Phenotype (%),[6],88% and 92%
same,Population Mitotic Cells (%),[6],24% and 38%
same,Population Normal (%),[6],47% and 40%
same,Population Pyknosed Nuclei (%),[6],40% and 37%
same,Population Tubulin-Different-Phenotype (%),[6],58% and 64%
same,Total Cell Count,[6],235 and 205
Cc1noc(C)c1-c1cnc2c(-c3ccc(C(=O)O)cc3)cn([C@@H](C)c3ccccn3)c2c1 [PLX-51107],Population Apoptotic (%),[1],5.67% and 10.17%
same,Population Fragmented Nuclei (%),[1],1.66% and 3.31%
same,Population Hoechst High Intensity Objects (%),[1],0%
same,Population Membrane Permeable-Phenotype (%),[1],0% and 7.14%
same,Population Mitotic Cells (%),[1],94.33% and 89.83%
same,Population Normal (%),[1],100%
same,Population Pyknosed Nuclei (%),[1],40.33% and 78.15%
same,Population Tubulin-Different-Phenotype (%),[1],2.51% and 7.14%
same,Population Apoptotic (%),[2],13.75% and 7.84%
same,Population Healthy Nuclei (%),[2],45.95% and 25.98%
same,Population Hoechst High Intensity Objects (%),[2],0%
same,Population Membrane Permeable-Phenotype (%),[2],0%
same,Population Mitotic Cells (%),[2],86.25% and 92.16%
same,Population Normal (%),[2],100%
same,Population Pyknosed Nuclei (%),[2],51.78% and 54.45%
same,Population Tubulin-Different-Phenotype (%),[2],4.23% and 5.48%
same,Total Cell Count,[2],309 and 281
same,Population Apoptotic (%),[3],9.2% and 11.02%
same,Population Fragmented Nuclei (%),[3],1.19% and 0.87%
same,Population Healthy Nuclei (%),[3],75.73% and 43.91%
same,Population Hoechst High Intensity Objects (%),[3],0%
same,Population Membrane Permeable-Phenotype (%),[3],0%
same,Population Mitochondria Different-Phenotype (%),[3],7.18% and 2.97%
same,Population Mitotic Cells (%),[3],90.8% and 88.98%
same,Population Normal (%),[3],100%
same,Population Pyknosed Nuclei (%),[3],23.08% and 55.22%
same,Population Tubulin-Different-Phenotype (%),[3],0.7% and 3.96%
same,Population Apoptotic (%),[4],10.67% and 13.49%
same,Population Healthy Nuclei (%),[4],62.01% and 40.13%
same,Population Hoechst High Intensity Objects (%),[4],0%
same,Population Membrane Permeable-Phenotype (%),[4],0% and 0.81%
same,Population Mitochondria Different-Phenotype (%),[4],8.3% and 4.84%
same,Population Mitotic Cells (%),[4],89.33% and 86.51%
same,Population Normal (%),[4],100%
same,Population Pyknosed Nuclei (%),[4],36.76% and 40.78%
same,Population Tubulin-Different-Phenotype (%),[4],0% and 5.65%
same,Total Cell Count,[4],408 and 309
same,Population Fragmented Nuclei (%),[5],6.3% and 3.02%
same,Population Healthy Nuclei (%),[5],84.08% and 65.66%
same,Population Hoechst High Intensity Objects (%),[5],0.14% and 0%
same,Population Membrane Permeable-Phenotype (%),[5],0.33% and 1.15%
same,Population Mitochondria Different-Phenotype (%),[5],5.35% and 6.9%
same,Population Mitotic Cells (%),[5],94.96% and 79.52%
same,Population Normal (%),[5],99.86% and 100%
same,Population Tubulin-Different-Phenotype (%),[5],0.33% and 2.87%
same,Population Healthy Nuclei (%),[6],78.62% and 47.53%
same,Population Hoechst High Intensity Objects (%),[6],0%
same,Population Membrane Permeable-Phenotype (%),[6],0.21% and 0.65%
same,Population Mitochondria Different-Phenotype (%),[6],10.49% and 12.34%
same,Population Mitotic Cells (%),[6],95.33% and 80.87%
same,Population Normal (%),[6],100%
same,Population Pyknosed Nuclei (%),[6],18.01% and 35.49%
same,Population Tubulin-Different-Phenotype (%),[6],0.43% and 6.49%
same,Total Cell Count,[6],594 and 324
